Data as given in ChEMBL document CHEMBL3813692, “Discovery of a Fluorinated Enigmol Analog with Enhanced in Vivo Pharmacokinetic and Anti-Tumor Properties” (ACS Med Chem Lett, 2016).
pIC50: −log10 of the molar value. Active and inactive are the calls of the source. No cut-off for these calls is given here.

Key:
[1] = Lipophilicity, log P of the compound; assay type: physicochemical; conditions: octanol/water
[2] = Drug uptake in pre-cannulated Sprague-Dawley rat lung at 10 mg/kg administered via oral gavage after 24 hrs by LC-MS/MS analysis; assay type: ADME, organism-based; conditions: read-out: Drug uptake
In short: (§1)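 After one 10 mg/kg oral gavage to SD rats (n = 4 per group), red blood cells, brain, lung, liver, kidney and prostate were harvested at 24 h. Drug levels were quantified by LC-MS/MS.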

[3] = Drug uptake in tumor of human PC3 cells xenografted in athymic NCr-nu/nu mouse at 10 mg/kg, qd administered via oral gavage measured 24 hrs post last dose by LC-MS/MS analysis; assay type: ADME, organism-based, Neoplasm, PC-3; conditions: read-out: Drug uptake
In short: (§2)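 Tumors were harvested at the end of daily oral-gavage xenograft studies in nude mice bearing PC-3 tumors (3, 10 or 30 mg/kg). Drug accumulation in tumor was measured by LC-MS/MS and reported as mean ± SEM.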

[4] = Tmax in pre-cannulated Sprague-Dawley rat at 10 mg/kg administered via oral gavage after 0.5 to 24 hrs by LC-MS/MS analysis; assay type: ADME, organism-based; conditions: in vivo
In short: (§3)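 A single 10 mg/kg oral gavage was given to SD rats (n = 4 per group). Vehicle was 90:10 olive oil/EtOH or 95:5 PEG400/Tween80, depending on the analog. Plasma was collected periodically and drug was measured by LC-MS/MS; data are mean ± SEM.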

[5] = Cmax in pre-cannulated Sprague-Dawley rat at 10 mg/kg administered via oral gavage after 0.5 to 24 hrs by LC-MS/MS analysis; assay type: ADME, organism-based; parameters: dose 10 mg/kg, route oral; conditions: in vivo; in short: as §3
[6] = Cytotoxicity against human PC3 cells assessed as reduction in cell viability after 24 hrs by WST-1 assay; assay type: functional, cell-based; conditions: PC-3, 24 h
In short: (§4)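 Cells were exposed to compound for 24 h (n = 3–4), and viability was read as mitochondrial activity by WST-1. IC50 and IC90 were derived from concentration–response curves and reported as mean ± SEM.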

[7] = Drug uptake in pre-cannulated Sprague-Dawley rat RBC at 10 mg/kg administered via oral gavage after 24 hrs by LC-MS/MS analysis; assay type: ADME, organism-based, Erythrocyte; conditions: red blood cells, read-out: Drug uptake; in short: as §1
[8] = Drug uptake in pre-cannulated Sprague-Dawley rat liver at 10 mg/kg administered via oral gavage after 24 hrs by LC-MS/MS analysis; assay type: ADME, organism-based; conditions: read-out: Drug uptake; in short: as §1
PC-3 [9] = assay: Antitumor activity against human PC3 cells xenografted in athymic NCr-nu/nu mouse assessed as tumor growth inhibition at 10 mg/kg, qd administered via oral gavage measured every 2 to 3 days; assay type: functional, organism-based
In short: (§5)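 Nude mice with palpable subcutaneous PC-3 tumors (n = 9–11 per group) were dosed once daily by oral gavage. Study 1 used 3 or 10 mg/kg in 95:5 olive oil/EtOH vehicle; study 2 used 10 or 30 mg/kg in 95:5 PEG400/Tween80 vehicle. Tumor volume and body weight were measured periodically. Tumor growth was analysed by a repeated-measures linear mixed model with autoregressive covariance; weight change by one-way ANOVA with Sidak's test.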

[10] = AUC(0 to t) in pre-cannulated Sprague-Dawley rat at 2 mg/kg, iv after […] to 8 hrs by LC-MS/MS analysis; assay type: ADME, organism-based; parameters: time upper 8 hr, dose 2 mg/kg, route intravenous; conditions: in vivo
In short: (§6)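 SD rats (n = 3–4 per group) received a single 2 mg/kg i.v. injection in PEG400/EtOH/Tween80/H2O (40:10:3:47). Plasma was sampled periodically and drug was quantified by LC-MS/MS. t1/2, Cl, Cmax and AUC were reported as mean ± SEM.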

[11] = Octanol-buffer partition co-efficient, log D of the compound at 100 uM at pH 7.4 by shake-flask method; assay type: physicochemical
Mus musculus [12] = assay: Toxicity in athymic NCr-nu/nu mouse xenografted with human PC3 cells assessed as change in body weight at 10 mg/kg administered via oral gavage measured every 2 to 3 days; assay type: organism-based, PC-3; conditions: in vivo; in short: as §5
[13] = Terminal half-life in pre-cannulated Sprague-Dawley rat at 10 mg/kg administered via oral gavage after 0.5 to 24 hrs by LC-MS/MS analysis; assay type: ADME, organism-based; conditions: in vivo, read-out: beta t1/2 (converted); in short: as §3
[14] = Terminal half-life in pre-cannulated Sprague-Dawley rat at 2 mg/kg, iv after […] to 8 hrs by LC-MS/MS analysis; assay type: ADME, organism-based; conditions: in vivo, read-out: beta t1/2 (converted); in short: as §6
[15] = Drug uptake in tumor of human PC3 cells xenografted in athymic NCr-nu/nu mouse at 30 mg/kg, qd administered via oral gavage measured 24 hrs post last dose by LC-MS/MS analysis; assay type: ADME, organism-based, Neoplasm, PC-3; conditions: read-out: Drug uptake; in short: as §2
LNCaP = assay: Cytotoxicity against human LNCAP cells assessed as reduction in cell viability after 24 hrs by WST-1 assay; assay type: functional, cell-based; in short: as §4
[16] = Drug uptake in pre-cannulated Sprague-Dawley rat kidney at 10 mg/kg administered via oral gavage after 24 hrs by LC-MS/MS analysis; assay type: ADME, organism-based; conditions: read-out: Drug uptake; in short: as §1
[17] = Oral bioavailability in pre-cannulated Sprague-Dawley rat at 10 mg/kg administered via gavage after 0.5 to 24 hrs by LC-MS/MS analysis; assay type: ADME, organism-based; conditions: in vivo
[18] = AUC(0 to t) in pre-cannulated Sprague-Dawley rat at 10 mg/kg administered via oral gavage after 0.5 to 24 hrs by LC-MS/MS analysis; assay type: ADME, organism-based; parameters: time upper 24 hr, time lower 0.5 hr, dose 10 mg/kg, route oral; conditions: in vivo; in short: as §3
Plasma [19] = assay: Drug uptake in pre-cannulated Sprague-Dawley rat plasma at 10 mg/kg administered via oral gavage after 2 hrs by LC-MS/MS analysis; assay type: ADME, organism-based; conditions: in vivo; in short: as §3
[20] = Clearance in pre-cannulated Sprague-Dawley rat at 2 mg/kg, iv after […] to 8 hrs by LC-MS/MS analysis; assay type: ADME, organism-based; conditions: in vivo; in short: as §6
[21] = Drug uptake in pre-cannulated Sprague-Dawley rat prostate gland at 10 mg/kg administered via oral gavage after 24 hrs by LC-MS/MS analysis; assay type: ADME, organism-based; conditions: read-out: Drug uptake; in short: as §1
Mus musculus [22] = assay: Toxicity in athymic NCr-nu/nu mouse xenografted with human PC3 cells assessed as change in body weight at 30 mg/kg administered via oral gavage measured every 2 to 3 days; assay type: organism-based, PC-3; conditions: in vivo; in short: as §5
[23] = Drug uptake in pre-cannulated Sprague-Dawley rat brain at 10 mg/kg administered via oral gavage after 24 hrs by LC-MS/MS analysis; assay type: ADME, organism-based; conditions: read-out: Drug uptake; in short: as §1
[24] = Tmax in pre-cannulated Sprague-Dawley rat at 2 mg/kg, iv after […] to 8 hrs by LC-MS/MS analysis; assay type: ADME, organism-based; conditions: in vivo; in short: as §6
[25] = Cmax in pre-cannulated Sprague-Dawley rat at 2 mg/kg, iv after […] to 8 hrs by LC-MS/MS analysis; assay type: ADME, organism-based; parameters: dose 2 mg/kg, route intravenous; conditions: in vivo; in short: as §6
Mus musculus [26] = assay: Toxicity in athymic NCr-nu/nu mouse xenografted with human PC3 cells assessed as change in body weight at 3 mg/kg administered via oral gavage measured every 2 to 3 days; assay type: organism-based, PC-3; conditions: in vivo; in short: as §5
Plasma [27] = assay: Drug uptake in pre-cannulated Sprague-Dawley rat plasma at 10 mg/kg administered via oral gavage after 1 hr by LC-MS/MS analysis; assay type: ADME, organism-based; conditions: in vivo; in short: as §3
[28] = Drug uptake in tumor of human PC3 cells xenografted in athymic NCr-nu/nu mouse at 3 mg/kg, qd administered via oral gavage measured 24 hrs post last dose by LC-MS/MS analysis; assay type: ADME, organism-based, Neoplasm, PC-3; conditions: read-out: Drug uptake; in short: as §2
PC-3 [29] = assay: Antitumor activity against human PC3 cells xenografted in athymic NCr-nu/nu mouse assessed as tumor growth inhibition at 3 mg/kg, qd administered via oral gavage measured every 2 to 3 days; assay type: functional, organism-based; in short: as §5

Structure (SMILES) | concentration at 24 h [2] [µM] | concentration at 24 h [3] [µM] | Tmax [4] [h] | Cmax [5] [µM] | pIC50 [6] | IC90 [6] [µM] | concentration at 24 h [7] [µM] | concentration at 24 h [8] [µM] | TGI (PC-3 [9]) | AUC(0-t) [10] [µM·h] | logD at 100 µM [11] | Activity (Mus musculus [12]) | half-life [13] [h] | half-life [14] [h] | pIC50 (LNCaP) | IC90 (LNCaP) [µM] | concentration at 24 h [16] [µM] | bioavailability [17] [%] | AUC(0-t) [18] [µM·h] | clearance [20] [mL/min/kg] | other results
CCCCCC(O)C(F)(F)F (stereo not given) |  |  |  |  |  |  |  |  |  |  |  |  |  |  |  |  |  |  |  |  | logP [1]: 1.14
CCCCCCCCCCCCC(F)(F)[C@H](O)C[C@H](O)[C@H](C)N | 44.5 | 23.6 | 8 | 0.119 | 4.93 | 15.3 | 0.936 | 9.29 | Active | 2.91 | 1.73 | Non-toxic | 9.9 | 5.7 | 4.87 | 16.7 | 14.8 | 10 | 1.47 | 34 | concentration at 24 h [15]: 62 µM; Drug uptake (Plasma [19]): Not Active; concentration at 24 h [21]: 6.94 µM; Activity (Mus musculus [22]): Non-toxic; concentration at 24 h [23]: 16.1 µM; Tmax [24]: 4.8 min; Cmax [25]: 4.4 µM
CCCCCCCCCCCCC[C@H](O)C[C@H](O)[C@H](C)N [ENIGMOL] | 5.34 | 1.6 | 8 | 0.0846 | 4.92 | 14 | 0.041 | 1.06 | Active | 1.45 | 3.5 | Non-toxic | 8.3 | 4 | 4.93 | 19.6 | 1.35 | 11 | 0.832 | 76.2 | Activity (Mus musculus [26]): Non-toxic; Drug uptake (Plasma [27]): Not Active; concentration at 24 h [28]: 1.05 µM; TGI (PC-3 [29]): inactive; concentration at 24 h [21]: 0.766 µM; concentration at 24 h [23]: 3.25 µM; Tmax [24]: 4.8 min; Cmax [25]: 2.45 µM
C[C@H](N)[C@@H](O)C[C@@H](O)CCCCCCCCCCCCC(F)(F)F | 18.7 | 25.3 | 12 | 0.193 | 4.67 | 24.4 | 0.153 | 1.94 | inactive | 0.688 | 3.24 | 11.6% | 5.5 | 1.3 | 4.95 | 19.2 | 4.74 | 68 | 2.34 | 136 | Activity (Mus musculus [26]): Non-toxic; Drug uptake (Plasma [27]): Not Active; concentration at 24 h [28]: 3.23 µM; TGI (PC-3 [29]): inactive; concentration at 24 h [21]: 3.46 µM; concentration at 24 h [23]: 6.01 µM; Tmax [24]: 4.8 min; Cmax [25]: 1.68 µM
OC(F)(F)CF |  |  |  |  |  |  |  |  |  |  |  |  |  |  |  |  |  |  |  |  | logP [1]: 0.36
